Calls of active or inactive are those of the source. The rule behind the calls is not given here.
Experiments:
Cytochrome P450 4F2 [1] = target: T1, Cytochrome P450 4F2 (Homo sapiens, UniProt P78329); test: Inhibition of CYP4F2-mediated gamma-tocopherol metabolism in human HepG2/C3A cells preincubated for 4 hrs and continued for 48 hrs; assay type: cell-based; conditions: for Activity: human, hepg2/c3a, 48 h
T1 sequence (P78329 whole entry): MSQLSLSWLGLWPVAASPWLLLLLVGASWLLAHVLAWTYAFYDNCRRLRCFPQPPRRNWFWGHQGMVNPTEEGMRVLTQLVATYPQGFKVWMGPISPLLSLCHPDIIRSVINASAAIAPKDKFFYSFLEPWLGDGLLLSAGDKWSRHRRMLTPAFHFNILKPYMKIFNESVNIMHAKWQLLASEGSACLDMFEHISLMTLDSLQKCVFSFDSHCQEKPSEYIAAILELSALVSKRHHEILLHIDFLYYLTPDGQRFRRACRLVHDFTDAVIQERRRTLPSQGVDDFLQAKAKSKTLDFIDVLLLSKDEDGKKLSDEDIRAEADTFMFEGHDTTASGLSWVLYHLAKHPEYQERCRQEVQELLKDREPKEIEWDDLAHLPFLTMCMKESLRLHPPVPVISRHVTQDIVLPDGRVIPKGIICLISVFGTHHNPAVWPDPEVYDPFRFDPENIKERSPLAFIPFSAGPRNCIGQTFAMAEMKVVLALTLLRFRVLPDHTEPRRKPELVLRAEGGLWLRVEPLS
Outline: (§1)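 Confluent HepG2/C3A monolayers pre-incubated 4 hr with inhibitor (ethanol stock) or ethanol vehicle. Medium then replaced with fresh medium containing γ-tocopherol, 25 µM final, plus inhibitor again. After 48 hr, medium analysed by GC-MS for 3'- and 5'-carboxychromanols, with d9-α-CEHC internal standard. Results given as percent inhibition, means and standard deviation.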

Cytochrome P450 4F2 [2] = target: T1, Cytochrome P450 4F2; test: Inhibition of CYP4F2-mediated gamma-tocopherol metabolism in human HepG2/C3A cells at 1 uM preincubated for 6 hrs and continued for 24 hrs; assay type: cell-based
Outline: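 Confluent HepG2/C3A monolayers exposed to 1 µM inhibitor for 6 hr. Then incubated 24 hr in medium with 25 µM γ-tocopherol, inhibitor not replaced. Medium carboxychromanol metabolites measured by GC-MS against d9-α-CEHC internal standard.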

Mus musculus [3] = test: Enrichment in delta-tocopherol in FVB/N mouse liver assessed as doubling in delta-tocopherol/alpha-tocopherol ratio at 500 mg/kg in delta-tocopherol rich diet for 10 days; assay type: functional, organism-based; design: dose 500 mg/kg
Mus musculus [4] = test: Enrichment in delta-tocopherol in FVB/N mouse bile assessed as tripling in delta-tocopherol/alpha-tocopherol ratio at 500 mg/kg in delta-tocopherol rich diet for 10 days; assay type: functional, organism-based; design: dose 500 mg/kg
Cytochrome P450 3A4 [5] = target: T2, Cytochrome P450 3A4 (Homo sapiens, UniProt P08684); test: Inhibition of CYP3A4 in human HepG2/C3A cells assessed as testosterone-6-hydroxylase activity; assay type: ADME, cell-based
T2 sequence (P08684 whole entry): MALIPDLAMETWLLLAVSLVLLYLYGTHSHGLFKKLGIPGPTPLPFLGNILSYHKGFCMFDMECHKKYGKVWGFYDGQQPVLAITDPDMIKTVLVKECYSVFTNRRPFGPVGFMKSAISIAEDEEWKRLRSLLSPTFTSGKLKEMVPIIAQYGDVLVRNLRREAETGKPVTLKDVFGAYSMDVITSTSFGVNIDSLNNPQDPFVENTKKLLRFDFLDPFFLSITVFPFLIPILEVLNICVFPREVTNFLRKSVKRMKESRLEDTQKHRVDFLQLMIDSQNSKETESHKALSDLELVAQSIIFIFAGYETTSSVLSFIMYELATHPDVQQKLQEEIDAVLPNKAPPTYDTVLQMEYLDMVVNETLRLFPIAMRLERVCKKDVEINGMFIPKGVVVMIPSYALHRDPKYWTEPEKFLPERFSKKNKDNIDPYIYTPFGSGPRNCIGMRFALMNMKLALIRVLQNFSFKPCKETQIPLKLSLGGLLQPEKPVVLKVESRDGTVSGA
Outline: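 Confluent HepG2/C3A cultures pre-incubated 4 hr with inhibitor or ethanol control, then given 50 µM testosterone. After 48 hr, medium extracted with ethyl acetate and 6-hydroxytestosterone measured as its trimethylsilyl ether by GC-MS. Percent inhibition reported as means and standard deviation.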

Cytochrome P450 3A4 [6] = target: T2, Cytochrome P450 3A4; test: Inhibition of human recombinant CYP3A4 expressed in insect cell microsome assessed as testosterone-6-hydroxylase activity at 4 uM after 60 mins; assay type: ADME, microsomes; conditions: recombinant enzyme, 1 h
Outline: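 Insect-cell microsomes expressing only recombinant human CYP3A4 (20 pmol P450) incubated 60 min with 200 µM testosterone, 1 mM NADPH and 0.25% BSA in […], pH 7.4, with or without inhibitor. Reaction stopped with cold ethanol and extracted with hexane/MTBE (7:1). 6-OH-testosterone expressed as nmol per nmol membrane cholesterol.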

CYP4F2 [7] = target: T3, CYP4F2 (Homo sapiens, UniProt P78329); test: Inhibition of CYP4F2-mediated gamma-tocopherol metabolism in human HepG2/C3A cells at 1.0 uM preincubated for 4 hrs and continued for 48 hrs; assay type: cell-based; conditions: probe gamma-tocopherol; outline: as §1
T3 sequence (P78329 whole entry): T1 sequence (P78329 whole entry)

CYP4F2 [8] = target: T3, CYP4F2; test: Inhibition of CYP4F2-mediated gamma-tocopherol metabolism in human HepG2/C3A cells at 20 nM preincubated for 4 hrs and continued for 48 hrs; assay type: cell-based; conditions: probe gamma-tocopherol; outline: as §1

Compound: Cc1c(C)c2c(c(C)c1O)CC[C@@](C)(CCCCCCCCCn1cnc3ccccc31)O2
- Activity (Cytochrome P450 4F2 [1]): Not Active

Compound: Cc1c(C)c2c(c(C)c1O)CC[C@@](C)(CCCCCCCCCn1ccnc1)O2
- IC50 (Cytochrome P450 4F2 [1]; read-out: ED50 (the source's name)): 1 nM
- Activity (Cytochrome P450 4F2 [2]): Active
- Activity (Mus musculus [3]): Active
- Activity (Mus musculus [4]): Active
- Activity (Cytochrome P450 3A4 [5]): Active
- inhibition (INH) (Cytochrome P450 3A4 [6]): 90%

Compound: Cc1c(C)c2c(c(C)c1O)CC[C@@](C)(CCCCCCCCCn1ccnn1)O2
- inhibition at 48 h, 1 µM (CYP4F2 [7]): 36%
- Activity (Cytochrome P450 3A4 [5]): Active

Compound: Cc1c(C)c2c(c(C)c1O)CC[C@@](C)(CCCCCCCCCn1nnc3ccccc31)O2
- Activity (Cytochrome P450 4F2 [1]): Not Active

Compound: Cc1c(C)c2c(c(C)c1O)CC[C@@](C)(CCCCCCCCCn1nc3ccccc3n1)O2
- Activity (Cytochrome P450 4F2 [1]): Not Active

Compound: Cc1c(C)c2c(c(C)c1O)CC[C@@](C)(CCCCCCCCCn1cncn1)O2
- inhibition at 48 h, 0.02 µM (CYP4F2 [8]): 42%
- Activity (Cytochrome P450 3A4 [5]): Active

— ChEMBL document CHEMBL1155958, “Inhibition of oxidative metabolism of tocopherols with omega-N-heterocyclic derivatives of vitamin E” (Bioorg Med Chem, 2008)
